Laboratory results from ChEMBL document CHEMBL1139444, “Oxazolidinone: search for highly potent antibacterial” (2004).
Converted amounts (≈) assume the structure as drawn.

Tests used:
Type in all cases: functional
[1] = tested on: Enterococcus faecalis; test: Minimum inhibitory concentration against Enterococcus faecalis MTCC 439
Summary of the method: (§1)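 Microbroth dilution MIC determination, with results expressed in μg/mL. Where run in triplicate, the highest MIC of the three replicates is the value reported.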

[2] = tested on: Bacillus pumilus; test: Minimum inhibitory concentration against Bacillus pumilus MTCC 1607; summary of the method: as §1
[3] = tested on: Bacillus cereus; test: Minimum inhibitory concentration against Bacillus cereus MTCC 430; summary of the method: as §1
[4] = tested on: Staphylococcus epidermidis; test: Minimum inhibitory concentration against Staphylococcus epidermidis MTCC 155; summary of the method: as §1
[5] = tested on: Streptococcus pyogenes; test: Minimum inhibitory concentration against Streptococcus pyogenes MTCC 442; summary of the method: as §1
[6] = tested on: Staphylococcus aureus; test: Minimum inhibitory concentration against Staphylococcus aureus MTCC 96; summary of the method: as §1
[7] = tested on: Enterococcus faecalis; test: Minimum inhibitory concentration against Enterococcus faecalis ATCC 14506; summary of the method: as §1
[8] = tested on: Staphylococcus aureus; test: Minimum inhibitory concentration against Staphylococcus aureus ATCC 29213; summary of the method: as §1
[9] = tested on: Staphylococcus aureus; test: Minimum inhibitory concentration against Staphylococcus aureus ATCC 25923; summary of the method: as §1
[10] = tested on: Staphylococcus aureus; test: Minimum inhibitory concentration against Staphylococcus aureus ATCC 14154; summary of the method: as §1
[11] = tested on: Klebsiella pneumoniae; test: Minimum inhibitory concentration against Klebsiella pneumoniae ATCC 10031; summary of the method: as §1

| MIC [1] [µg/mL] | MIC [2] [µg/mL] | MIC [3] [µg/mL] | MIC [4] [µg/mL] | MIC [5] [µg/mL] | MIC [6] [µg/mL] | MIC [7] [µg/mL] | MIC [8] [µg/mL] | MIC [9] [µg/mL] | MIC [10] [µg/mL] | MIC [11] [µg/mL] | Compound |
| --- | --- | --- | --- | --- | --- | --- | --- | --- | --- | --- | --- |
| > 16 | 16 (≈ 31.8 µM) | 4 (≈ 7.96 µM) | > 16 | 4 (≈ 7.96 µM) | > 16 |  |  |  |  |  | CC(=O)NC[C@H]1CN(c2ccc(N3CCN(C(=O)/C=C/c4ccc(F)c(F)c4)CC3)c(F)c2)C(=O)O1 |
| 4 (≈ 8.06 µM) | 2 (≈ 4.03 µM) | 2 (≈ 4.03 µM) | 1 (≈ 2.01 µM) | 4 (≈ 8.06 µM) | 4 (≈ 8.06 µM) |  |  |  |  |  | COc1ccc(/C=C/C(=O)N2CCN(c3ccc(N4C[C@H](CNC(C)=O)OC4=O)cc3F)CC2)cc1 |
| 1 (≈ 2.07 µM) | 0.5 (≈ 1.04 µM) | 0.5 (≈ 1.04 µM) | 0.25 (≈ 0.518 µM) | 2 (≈ 4.14 µM) | 2 (≈ 4.14 µM) | 1 (≈ 2.07 µM) | 1 (≈ 2.07 µM) | 4 (≈ 8.29 µM) | 4 (≈ 8.29 µM) | > 16 | CC(=O)NC[C@H]1CN(c2ccc(N3CCN(C(=O)/C=C/c4cccc(O)c4)CC3)c(F)c2)C(=O)O1 |
| 8 (≈ 16 µM) | 8 (≈ 16 µM) | 16 (≈ 32.1 µM) | 4 (≈ 8.02 µM) | 16 (≈ 32.1 µM) | 8 (≈ 16 µM) |  |  |  |  |  | CC(=O)NC[C@H]1CN(c2ccc(N3CCN(C(=O)/C=C/c4ccc(O)c(O)c4)CC3)c(F)c2)C(=O)O1 |
| 2 (≈ 4.29 µM) | 1 (≈ 2.14 µM) | 1 (≈ 2.14 µM) | 0.5 (≈ 1.07 µM) | 2 (≈ 4.29 µM) | 4 (≈ 8.57 µM) | 1 (≈ 2.14 µM) | 4 (≈ 8.57 µM) | 2 (≈ 4.29 µM) | 4 (≈ 8.57 µM) | > 16 | CC(=O)NC[C@H]1CN(c2ccc(N3CCN(C(=O)/C=C/c4ccccc4)CC3)c(F)c2)C(=O)O1 |

Further lines, the compound ahead of its results:

| Compound | MIC [1] [µg/mL] | MIC [2] [µg/mL] | MIC [3] [µg/mL] | MIC [4] [µg/mL] | MIC [5] [µg/mL] | MIC [6] [µg/mL] | MIC [7] [µg/mL] | MIC [8] [µg/mL] | MIC [9] [µg/mL] | MIC [10] [µg/mL] | MIC [11] [µg/mL] |
| --- | --- | --- | --- | --- | --- | --- | --- | --- | --- | --- | --- |
| CC(=O)NC[C@H]1CN(c2ccc(N3CCN(C(=O)/C=C/c4ccc([N+](=O)[O-])cc4)CC3)c(F)c2)C(=O)O1 | 4 (≈ 7.82 µM) | 2 (≈ 3.91 µM) | 1 (≈ 1.95 µM) | 4 (≈ 7.82 µM) | 1 (≈ 1.95 µM) | 4 (≈ 7.82 µM) |  |  |  |  |  |
| CC(=O)NC[C@H]1CN(c2ccc(N3CCN(C(=O)CO)CC3)c(F)c2)C(=O)O1 [EPEREZOLID] | 4 (≈ 10.1 µM) | 2 (≈ 5.07 µM) | 2 (≈ 5.07 µM) | 1 (≈ 2.54 µM) | 4 (≈ 10.1 µM) |  | 2 (≈ 5.07 µM) | 4 (≈ 10.1 µM) | 4 (≈ 10.1 µM) | 4 (≈ 10.1 µM) | > 16 |
| CC(=O)NC[C@H]1CN(c2ccc(N3CCOCC3)c(F)c2)C(=O)O1 [LINEZOLID] |  | 1 (≈ 2.96 µM) | 2 (≈ 5.93 µM) | 2 (≈ 5.93 µM) | 0.5 (≈ 1.48 µM) |  |  |  |  |  | > 16 |
| C/C(S)=N/C[C@H]1CN(c2ccc(N3CCN(C(=O)/C=C/c4ccc(F)cc4)CC3)c(F)c2)C(=O)O1 | 0.5 (≈ 0.999 µM) | 0.5 (≈ 0.999 µM) | 0.5 (≈ 0.999 µM) | 0.5 (≈ 0.999 µM) | 2 (≈ 4 µM) | 1 (≈ 2 µM) | 2 (≈ 4 µM) | 4 (≈ 7.99 µM) | 4 (≈ 7.99 µM) | 1 (≈ 2 µM) | > 16 |
| C/C(S)=N/C[C@H]1CN(c2ccc(N3CCN(C(=O)/C=C/c4ccc5c(c4)OCO5)CC3)c(F)c2)C(=O)O1 | 8 (≈ 15.2 µM) | 0.25 (≈ 0.475 µM) | 0.25 (≈ 0.475 µM) | 1 (≈ 1.9 µM) | 4 (≈ 7.6 µM) | 1 (≈ 1.9 µM) | 0.25 (≈ 0.475 µM) | 1 (≈ 1.9 µM) | 0.5 (≈ 0.95 µM) | 1 (≈ 1.9 µM) | 2 (≈ 3.8 µM) |
| C/C(S)=N/C[C@H]1CN(c2ccc(N3CCN(C(=O)/C=C/c4ccc(O)cc4)CC3)c(F)c2)C(=O)O1 | 1 (≈ 2.01 µM) | 0.25 (≈ 0.501 µM) | 0.25 (≈ 0.501 µM) | ≤ 0.12 | 0.5 (≈ 1 µM) | 0.25 (≈ 0.501 µM) | 0.25 (≈ 0.501 µM) | 0.5 (≈ 1 µM) | 0.25 (≈ 0.501 µM) | 0.5 (≈ 1 µM) | 4 (≈ 8.02 µM) |
| NC(=S)NC[C@H]1CN(c2ccc(N3CCN(C(=O)/C=C/c4ccccc4)CC3)c(F)c2)C(=O)O1 | 0.5 (≈ 1.03 µM) | 1 (≈ 2.07 µM) | 0.25 (≈ 0.517 µM) | 1 (≈ 2.07 µM) | 0.25 (≈ 0.517 µM) | 1 (≈ 2.07 µM) | 0.5 (≈ 1.03 µM) | 1 (≈ 2.07 µM) | 2 (≈ 4.14 µM) | 2 (≈ 4.14 µM) | 8 (≈ 16.5 µM) |
